Source: publication PMC3344817 (ChemMedChem, 2011)

Columns and labels:
CEM T-lymphocytes = assay: Cytotoxicity; format: cell-based, human; conditions: IC50 of 2 divided by IC50 of the compound
L1210 cells = assay: Cytotoxicity; format: cell-based, murine; conditions: for RP (relative potency), L1210 cells: IC50 of 2 divided by IC50 of the compound; for IC50: Mus musculus, L1210, 48 h, read-out: IC50, L1210 cells
Molt 4/C8 T-lymphocytes = assay: Cytotoxicity; format: cell-based, human; conditions: for IC50: Homo sapiens, Molt4/C8, 72 h, read-out: IC50, Molt 4/C8 cells; for RP (relative potency), Molt 4/C8 cells: IC50 of 2 divided by IC50 of the compound
CEM = assay: CC50 by flow cytometry with propidium iodide, CEM; format: cell-based, human; conditions: CC50 toward NIH-3T3 fibroblasts / CC50 toward CEM
Outline: (§1)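 Non-adherent lymphoma/leukaemia cells in RPMI were given a range of test compound concentrations (DMSO solution) for 22 h at 37°C. Plasma membrane disruption was scored by flow cytometry with propidium iodide to derive CC50, and values are the mean of three independent experiments. SI = CC50 toward NIH-3T3 fibroblasts ÷ CC50 toward the given non-adherent line.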

Nalm6 = assay: CC50 by flow cytometry with propidium iodide, Nalm6; format: cell-based, human
Outline: as §1

human tumor cell lines = assay: US National Cancer Institute human tumor cell line screen; format: cell-based; conditions: 48 h; Figure 4
[1] = system: JURKAT, Nalm-6, SUP-T1, or CEM cells; assay: Flow cytometry analysis of apoptosis and necrosis; format: cell-based, human; conditions: after 20 h; relative to the percentage at 8 h; four non-adherent cell lines
Outline: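 Test compound was incubated with JURKAT, Nalm-6, SUP-T1 or CEM cells in RPMI. After 8 and 20 h, cells were stained with Annexin-V-FITC plus propidium iodide. Flow cytometry gave the percentages of apoptotic, necrotic and viable cells.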

Sup-T1 = assay: CC50 by flow cytometry with propidium iodide, Sup-T1; format: cell-based, human
Outline: as §1

[2] = CC50 by flow cytometry with propidium iodide, NIH-3T3 fibroblasts; format: cell-based, murine; conditions: mouse, NIH-3T3 fibroblasts (non-malignant)
Outline: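 Adherent NIH-3T3 fibroblasts in DMEM received a range of test compound concentrations (DMSO solution) for 22 h at 37°C. CC50 was obtained by flow cytometry with propidium iodide, scoring plasma membrane disruption. Values are the mean of three independent experiments.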

EL-4 = assay: CC50 by flow cytometry with propidium iodide, EL-4; format: cell-based, murine
Outline: as §1

JURKAT = assay: CC50 by flow cytometry with propidium iodide, JURKAT; format: cell-based, human
Outline: as §1

Structure (SMILES) | RP (relative potency), CEM cells (CEM T-lymphocytes) | RP (relative potency), L1210 cells (L1210 cells) | IC50 (L1210 cells) | IC50 (Molt 4/C8 T-lymphocytes) | RP (relative potency), Molt 4/C8 cells (Molt 4/C8 T-lymphocytes) | further results
O=C1C(=Cc2ccccc2)CN(C(=O)C=CC(=O)N2CC(=Cc3ccccc3)C(=O)C(=Cc3ccccc3)C2)CC1=Cc1ccccc1 [1 f, 1,4-Bis-(3,5-dibenzylidene-4-oxo-piperidin-1-yl)but-2-ene-1,4-dione] | 0.2 | 0.3 | 28.9 ± 2 µM | 4.4 ± 2.95 µM | 1.8 | 
O=C1C(=Cc2ccccc2)CN(C(=O)C(=O)N2CC(=Cc3ccccc3)C(=O)C(=Cc3ccccc3)C2)CC1=Cc1ccccc1 [Compound 1a, 1,2-Bis(3,5-dibenzylidene-4-oxo-piperidin-1-yl)ethane-1,2-dione] | 2.5 | 1.8 | 4.46 ± 0.23 µM | 0.46 ± 0.11 µM | 18 | SI (selectivity index), CEM (CEM): 376; SI (selectivity index), Nalm6 (Nalm6; CC50 toward NIH-3T3 fibroblasts / CC50 toward Nalm6): 581; CC50 (Nalm6; Homo sapiens, NALM-6, 22 h, read-out: CC50, Nalm6): 0.022 µM; IC50 towards human tumor cell lines, comparison (human tumor cell lines): generally displays lower IC50 values than 1 b; apoptotic cells [1]: doubling; SI (selectivity index), Sup-T1 (Sup-T1; CC50 toward NIH-3T3 fibroblasts / CC50 toward Sup-T1): 33; CC50 (Sup-T1; Homo sapiens, SUP-T1, 22 h, read-out: CC50, Sup-T1): 0.384 µM; CC50 at 22 h [2]: 12.8 µM; SI (selectivity index), EL-4 (EL-4; CC50 toward NIH-3T3 fibroblasts / CC50 toward EL-4): 412; CC50 (EL-4; Mus musculus, EL4, 22 h, read-out: CC50, EL-4): 0.031 µM; SI (selectivity index), JURKAT (JURKAT; CC50 toward NIH-3T3 fibroblasts / CC50 toward JURKAT): 441; CC50 (JURKAT; Homo sapiens, Jurkat, 22 h, read-out: CC50, JURKAT): 0.029 µM
O=C1C(=Cc2ccccc2)CN(C(=O)CC(=O)N2CC(=Cc3ccccc3)C(=O)C(=Cc3ccccc3)C2)CC1=Cc1ccccc1 [Compound 1b, 1,3-Bis-(3,5-dibenzylidene-4-oxo-piperidin-1yl)propane-1,3-dione] | 9.3 | 6.5 | 1.23 ± 0.38 µM | 0.07 ± 0.01 µM | 115 | 
O=C1C(=Cc2ccccc2)CN(C(=O)CCC(=O)N2CC(=Cc3ccccc3)C(=O)C(=Cc3ccccc3)C2)CC1=Cc1ccccc1 [Compound 1c, 1,4-Bis-(3,5-dibenzylidene-4-oxo-piperidin-1-yl)butane-1,4-dione] | 1.5 | 0.6 | 14 ± 1.2 µM | 0.57 ± 0.16 µM | 14 | 
O=C1C(=Cc2ccccc2)CN(C(=O)CCCC(=O)N2CC(=Cc3ccccc3)C(=O)C(=Cc3ccccc3)C2)CC1=Cc1ccccc1 [Compound 1d, 1,5-Bis-(3,5-dibenzylidene-4-oxo-piperidin-1-yl)pentane-1,5-dione] | 0.9 | 0.7 | 11.5 ± 0.3 µM | 1.61 ± 0.05 µM | 5.0 | 
O=C1C(=Cc2ccccc2)CN(C(=O)CCCCCCC(=O)N2CC(=Cc3ccccc3)C(=O)C(=Cc3ccccc3)C2)CC1=Cc1ccccc1 [Compound 1e, 1,8-Bis-(3,5-dibenzylidene-4-oxo-piperidin-1-yl)octane-1,8-dione] | 0.8 | 0.5 | 15.3 ± 4.2 µM | 1.53 ± 0.54 µM | 5.3 | 
O=C1C(=Cc2ccccc2)CN(C(=O)C#CC(=O)N2CC(=Cc3ccccc3)C(=O)C(=Cc3ccccc3)C2)CC1=Cc1ccccc1 [Compound 1g, 1,4-Bis-(3,5-dibezylidene-4-oxo-piperidin-1-yl)-but-2-yne-1,4-dione] | 0.6 | 0.8 |  |  | 5.4 | 
O=C1C(=Cc2ccccc2)CN(C(=O)C=CC=CC(=O)N2CC(=Cc3ccccc3)C(=O)C(=Cc3ccccc3)C2)CC1=Cc1ccccc1 [Compound 1h, 1,6-Bis-(3,5-dibenzylidene-4-oxo-piperidin-1-yl)-hexa-2,4-diene-1,6-dione] | 0.1 | 0.1 | 79 ± 10.2 µM | 25.1 ± 15.8 µM | 0.3 | 
O=C1C(=Cc2ccccc2)CN(C(=O)c2ccccc2C(=O)N2CC(=Cc3ccccc3)C(=O)C(=Cc3ccccc3)C2)CC1=Cc1ccccc1 [Compound 1i, 1,2-Bis-[(3,5-dibenzylidene-4-oxo-piperidin-1-yl)-1-carbonyl]benzene] | 1.3 | 1.9 |  |  | 9.5 | 
O=C1C(=Cc2ccccc2)CN(C(=O)c2cccc(C(=O)N3CC(=Cc4ccccc4)C(=O)C(=Cc4ccccc4)C3)c2)CC1=Cc1ccccc1 [Compound 1j, 1,3-Bis-[(3,5-dibenzylidene-4-oxo-piperidin-1-yl)-1-carbonyl]benzene] | 0.1 | 0.1 |  |  | 0.7 | 
N[C@@H](Cc1ccc(N(CCCl)CCCl)cc1)C(=O)O [Melphalan, reference compound] |  |  |  | 3.24 ± 0.79 µM |  | 
